Source: PubChem BioAssay
T cruzi intra: inhibitors of intracellular Trypanosoma cruzi, primary screen, cell-based, plate reader, single point, set 2 | 4.9% of 22,000 active | AID 651903, 2012 | activity score (inhibition), % at 5.01 µM | intracellular Trypanosoma cruzi in host cells; in the data active means activity score above about 55%;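 further: parasites and compound incubated about four days before reading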
A1 apoptosis 2: A1 inhibitors via caspase activation, primary screen, cell-based, luminescence, HTS, two replicates. 24,000 tested, under 10 active. MEF A1-2A-BIM cells, caspase-Glo luminescence, 3 h; percent of clofoctol response, DMSO zero. caspase activation, % (concentration not given with the values); in the data active means caspase activation above about 5.9%
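Material: mouse embryonic fibroblasts co-expressing A1 and BIM (A1-2A-BIM), primed for A1 dependence / Quantity: 2500 cells/well / Buffer or medium: RPMI-1640 growth medium with 10% FBS / Doses: 50 nL compound per well, pinned / Schedule: 3 h compound exposure at 37 °C / Signal: Caspase-Glo luminescence (DEVD substrate) / Measure: Caspase-3/7 activation, seen as rise in luminescence signal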
INS-1E ATP HTS: protection of INS-1E cells from cytokine death, primary screen, ATP luminescence, single point; INS-1E cytokine-induced death, 48 h; normalised: neutral wells 0, positive control 100; protection from cytokine-induced ATP loss, % at 10 µM; 0.1% of 20,000 active; AID 488910, 2010;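 active means mean replicate protection from cytokine-induced ATP loss at least 50% and at least 75% of replicates each reaching 50%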
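Test system: INS-1E rat cells | Quantity: 8000 cells per well | Medium: Phenol-red-free RPMI with 5% fetal bovine serum | Reagent: Cytokine cocktail of IFN-γ, TNF-α and IL-1β | Doses: One compound concentration, pin transfer | Timing: 48 h co-treatment, 10 min post-lysis read | Technique: Luminescent ATP assay (CellTiter-Glo)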
Hits are given with their value; n = inactive; x = not tested or not shown. The entries come from a sample that favours hits as a whole.

SMILES | T cruzi intra | A1 apoptosis 2 | INS-1E ATP HTS
C[C@H](CO)N1C[C@H](C)[C@@H](CN(C)Cc2ccc(-c3ccccc3)cc2)Oc2ccc(NS(=O)(=O)c3ccc(Cl)cc3)cc2C1=O | n | x | n
C[C@@H]1CN([C@H](C)CO)C(=O)Cc2cc(NC(=O)CCCCCC(=O)Nc3ccccc3N)ccc2O[C@H]1CN(C)Cc1ccc(-c2ccccc2)cc1 | n | x | n
C[C@H]1CN([C@@H](C)CO)C(=O)c2cccc(NC(=O)c3ccncc3)c2O[C@H]1CN(C)C(=O)Nc1cccc2ccccc12 | 75 | n | n
C=CCNC(=O)[C@H]1[C@@H]2C(=O)O[C@@H](c3ccccc3)[C@@H](c3ccccc3)N2[C@@H](c2ccccc2OCCO)[C@]12C(=O)Nc1ccccc12 | x | n | x
C[C@H]1CN([C@@H](C)CO)C(=O)Cc2cc(NS(=O)(=O)c3ccc(F)cc3)ccc2O[C@@H]1CN(C)Cc1ccc(C(F)(F)F)cc1 | 61.3 | x | n
C[C@H]1CN([C@@H](C)CO)C(=O)c2cc(NC(=O)Nc3ccc(C(F)(F)F)cc3)ccc2O[C@@H]1CN(C)C(=O)Nc1ccc(F)cc1 | n | n | n
O=C(N/N=C/c1ccc(I)cc1)c1ccccc1O | n | n | n
Cc1noc(C)c1S(=O)(=O)N(C)C[C@H]1OCCCC[C@@H](C)Oc2ccc(NC(=O)Nc3ccc(C(F)(F)F)cc3)cc2C(=O)N([C@H](C)CO)C[C@@H]1C | 69.6 | n | n
Cc1ccc(S(=O)(=O)Nc2cccc3c2O[C@@H](CN(C)C)[C@H](C)CN([C@@H](C)CO)C3=O)cc1 | n | x | n
C[C@H]1CN([C@@H](C)CO)C(=O)Cc2cc(NS(=O)(=O)c3ccc(F)cc3)ccc2O[C@H]1CN(C)Cc1ccc(C(=O)Nc2ccccc2N)cc1 | 71 | x | n
COc1ccc(NC(=O)Nc2ccc3c(c2)CC(=O)N([C@@H](C)CO)C[C@@H](C)[C@H](CN(C)Cc2ccc(C(F)(F)F)cc2)O3)cc1 | x | n | x
C[C@@H]1CCCCO[C@H](CN(C)Cc2ccccc2)[C@H](C)CN([C@@H](C)CO)C(=O)c2cc(NC(=O)Nc3ccc(C(F)(F)F)cc3)ccc2O1 | x | n | x
O=C(O)CCCCCCC(=O)N/N=C/c1cc(Br)cs1 | n | x | n
O=C(O)CCCCCC(=O)N/N=C/c1cccnc1 | n | x | n
C[C@H]1CN([C@@H](C)CO)C(=O)c2cccc(NC(=O)c3ccncc3)c2O[C@H]1CN(C)C(=O)NC1CCCCC1 | 70.7 | n | n
O=C(N/N=C/c1ccc(-c2ccccc2)c(F)c1)c1ccccn1 | n | n | n
C[C@@H]1CN([C@H](C)CO)C(=O)c2cccc(NC(=O)c3nc4ccccc4s3)c2O[C@@H]1CN(C)Cc1ccccc1 | n | n | n
C[C@H](CO)N1C[C@H](C)[C@H](CN(C)Cc2ccc(-c3ccccc3)cc2)Oc2ccc(NS(=O)(=O)c3ccc(Cl)cc3)cc2C1=O | 56 | n | n
O=C(CCCCCCC(=O)Nc1ccccc1O)N/N=C/c1ccc(OCc2ccccc2)cc1O | 77.5 | n | n
COc1ccc(NC(=O)Nc2ccc3c(c2)C(=O)N([C@@H](C)CO)C[C@@H](C)[C@@H](CN(C)Cc2ccc(C(F)(F)F)cc2)OCCCC[C@H](C)O3)cc1 | x | n | x
C[C@H](CO)N1C[C@H](C)[C@@H](CN(C)Cc2ccc(C(F)(F)F)cc2)Oc2c(NC(=O)Nc3ccc(F)cc3)cccc2C1=O | 74 | n | n
Cc1ncc(CO)c(/C=N/NC(=O)CCCCCC(=O)Nc2ccccc2O)c1O | x | n | x
O=C(CCCCCC(=O)N/N=C/c1ccc(-n2ccnc2)cc1)NO | n | x | n
COC(=O)CCCCCCC(=O)N/N=C/c1cccc(B(O)O)c1 | n | n | n
O=C(NO)c1ccc(C(=O)N/N=C/c2ccc3ccccc3c2)cc1 | n | x | n
SMILES | T cruzi intra | A1 apoptosis 2 | INS-1E ATP HTS
CCCC[C@]12CCCC(=O)N1CCc1c2[nH]c2ccccc12 | x | n | x
CN(C)CCCOc1ccc(/C=N/NC(=O)CCCCCCC(=O)Nc2ccccc2O)cc1 | 87.3 | x | n
C[C@@H]1CN([C@H](C)CO)C(=O)c2cccc(NC(=O)Nc3cccc4ccccc34)c2O[C@@H]1CN(C)Cc1ccc(Cl)c(Cl)c1 | n | n | n
O=C(O)CCCCCC(=O)N/N=C/c1cccs1 | n | x | n
O=C(N/N=C/[C@@H](O)[C@@H](O)[C@H](O)[C@H](O)CO)c1ccccc1O | n | n | n
Cc1ccc(O)c(/C=N/NC(=O)c2ccccc2O)c1 | n | x | n
C[C@@H]1CN([C@H](C)CO)C(=O)c2cc(NS(=O)(=O)c3ccc(Cl)cc3)ccc2O[C@@H](C)CCCCO[C@H]1CN(C)C(=O)Nc1ccc(C(F)(F)F)cc1 | x | n | x
C[C@@H]1CCCCO[C@H](CN(C)S(=O)(=O)c2ccccc2)[C@@H](C)CN([C@H](C)CO)C(=O)c2cc(NC(=O)Nc3ccc(C(F)(F)F)cc3)ccc2O1 | 63.9 | n | n
COc1ccc(CCNC(=O)[C@@H]2c3ccccc3C(=O)N(Cc3ccccc3OC)[C@H]2c2ccc(CO)cc2)cc1 | x | n | x
C[C@@H]1CN([C@@H](C)CO)C(=O)c2cc(NC(=O)CCCN(C)C)ccc2O[C@@H](C)CCCCO[C@@H]1CN(C)S(=O)(=O)c1ccccc1 | x | n | x
C[C@@H]1CCCCO[C@H](CN(C)Cc2ccc(C(F)(F)F)cc2)[C@@H](C)CN([C@H](C)CO)C(=O)c2cc(NC(=O)Nc3ccc(F)cc3)ccc2O1 | 71.1 | x | n
C[C@H]1CN([C@@H](C)CO)C(=O)c2cccc(NC(=O)c3ccc(-c4nccs4)cc3)c2O[C@H]1CN(C)Cc1ccc(Cl)c(Cl)c1 | 61.5 | n | n
C[C@H](CO)N1C[C@H](C)[C@H](CN(C)Cc2ccc(C(=O)Nc3ccccc3N)cc2)Oc2c(NC(=O)c3ccncc3)cccc2C1=O | n | n | n
CC(/C=C/C(=O)NO)=C\c1ccccc1OC[C@@H]1[C@H]2C[C@H]3c4[nH]c5ccccc5c4CCN3C[C@@H]2CC[C@@H]1O | x | n | x
C[C@H]1CCCCO[C@@H](CN(C)C(=O)Nc2ccccc2)[C@@H](C)CN([C@@H](C)CO)C(=O)c2cc(NC(=O)Nc3ccc(C(F)(F)F)cc3)ccc2O1 | x | n | x
Cc1ccc(S(=O)(=O)Nc2cccc3c2O[C@@H](CN(C)Cc2ccc(C(=O)Nc4ccccc4N)cc2)[C@H](C)CN([C@@H](C)CO)C3=O)cc1 | 55 | x | n
